High-throughput results deposited in PubChem BioAssay by several laboratories.
MEX-5 binding: C. elegans MEX-5 TCR-2 RNA binding activity | MEX-5/FITC-TCR2 RNA binding, fluorescence polarization; stronger effect = lower value | activity score (negative = inhibition of binding), % at 10 µM | 300,000 compounds, 0.38% hits;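 active = inhibition past about -25% in most replicates, and total fluorescence under double the plate's negative control median, limit read from the data; inconclusive = replicates evenly split on the limit, or fluorescence at least double controls; inactive = too little inhibition in most replicates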;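 note: 0% = DMSO and -100% = 5 µM competing unlabeled TCR2 RNA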
DNA FID counter: counter-screen for HCV NS3 helicase inhibitors: DNA intercalator displacement; DNA fluorescent intercalator displacement, fluorescence; inhibition, % at 7.9 µM; 290,000 compounds, 0.17% hits; in the data active = inhibition above about 37%;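 note: 0% = vehicle and 100% = reference compound; higher means more ethidium bromide displaced from hairpin DNA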
HCV core dimer: HCV core protein dimerization inhibition. inhibition, % at 5 µM. 300,000 compounds, 0.33% hits. TR-FRET GST/Flag-core106 dimerization, 1536-well;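 active = inhibition above the mean of all tested compounds plus 3 SD, set per screening campaign, cut at about 45% in these data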
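Assay system: Tagged HCV core106 pair (GST and Flag) | Buffer or medium: KF-containing HEPES buffer, pH 7.45, DTT, CHAPS, BSA | Also added: Eu donor and XL665 acceptor anti-tag antibodies | Dosing: One concentration, 5 µM, in 0.5% DMSO | Timing: 4 h at 22.5 °C | Technique: TR-FRET 671 and 617 nm emission | Repeats: Singlicate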
NRP1-CendR mod: NRP-1/CendR interaction modulation. O14786. FAM-RPARPAR peptide binding to NRP-1, fluorescence polarization. inhibition, % at 25 µM. 360,000 compounds, 0.85% hits. AID 602438;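 active = inhibition or corrected inhibition above about 18%, plus a signal ratio from 0.5 to 1.5, limit read from the data, passing the limit was not always enough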
The depositor's hits bear a star; ? = inconclusive; . = no result given. Shown are actives, neighbours in structure and some others; about 1.5% of the full set was active somewhere.

SMILES | MEX-5 binding | DNA FID counter | HCV core dimer | NRP1-CendR mod
Nc1ccn(CC(=O)NCc2ccc3[nH]ccc3c2)c(=O)n1 | . | . | . | 32*
Cc1ccc(C2C(C#N)=C(N)Oc3c2sc2ccccc32)o1 (stereo unspecified) | 6 | 3 | 80* | .
CC(/C=N/NC(=O)c1cc(-c2ccc(Cl)cc2)nc2ccccc12)=C\c1ccco1 | 0 | -2 | 88* | -22
O=C(/C=C/c1ccco1)NC(=S)Nc1ccc(C(=O)O)cc1 | -32* | -5 | -9 | -120
O=C(Nc1ccnn1C1CCN(C(=O)c2ccc(F)c(Cl)c2)CC1)C1CC1 | 0 | -15 | -5 | 9
CC(=O)Nc1ccc(NC(=O)C2CC(=O)N=C(N)S2)cc1 (stereo unspecified) | 2 | -2 | 6 | 32*
Cc1ccccc1C(=O)N=c1c(C#N)cc2c(=O)n3cccc(C)c3nc2n1Cc1ccco1 | 0 | -9 | 24 | .
CC(C(=O)c1ccccc1)[n+]1cccc(Br)c1 (stereo unspecified) | 1 | -1 | 0 | -1
Fc1ccc(C2=CC(c3ccco3)n3ncnc3N2)cc1 (stereo unspecified) | -51* | -10 | -2 | 38*
C=CC1CN2CCC1CC2C(O)c1ccnc2ccc(OC)cc12 (stereo unspecified) | . | . | . | -5
Cc1nc2c(OCc3ccc(C#N)cc3)cccn2c1N(C)C(=O)CCC1CCCC1 | . | . | . | -2
CC1(C)CCC(=O)N2CC[C@H]3C[C@H](OC(=O)Nc4ccccc4)C[C@@H]1[C@H]32 | 0 | -16 | 5 | 0
CCN(CC)c1ncnc2c1ncn2[C@H]1CN(Cc2ccncc2)C[C@@H](CO)O1 | . | . | . | -2
CSC(=Nc1ccccc1)N=C(SCc1ccccc1)N(C)C | . | . | . | 16
COc1ccc(S(=O)(=O)N2CCN(Cc3cccc(F)c3)CC2)cc1 | -1 | . | 0 | 7
CCOC(=O)COc1ccc(S(=O)(=O)Nc2ccc(C)cc2)cc1 | 2 | -19 | 7 | 9
COc1cccc(-c2cc3nc(C)c(C)c(N4CCN(C(=O)c5ccoc5)CC4)n3n2)c1 | . | . | . | -7
CC(=O)N1CCN(c2nnc(-c3ccccc3)c3ccccc23)CC1 | -1 | -24 | 0 | -4
C#CCOC(=O)CCCNc1ccc([N+](=O)[O-])cc1[N+](=O)[O-] | -9 | 4 | 48* | 3
O=C1c2ccncc2C(=O)N1Cc1cccc(Cl)c1 | 2 | 6 | 4 | -7
Cc1ccc(CN(C)C(=O)CC2C(=O)NCCN2CC2CCCCC2)cc1 (stereo unspecified) | -48* | -18 | 2 | 6
CC1(C(=O)NS(=O)(=O)C2CC2)CCN(C(=O)c2ccc(F)cc2Cl)C1 (stereo unspecified) | . | . | . | 6
O=C(COc1ccc2c3c(c(=O)oc2c1)CCCC3)NCCN1CCOCC1 | 0 | -8 | -2 | 24*
Cc1ccc(/C=C/C2=NN(C)C(=O)CC2)cc1 | -2 | -3 | -1 | 36*
COc1ccc2cc(C(=O)/C=C/c3cc(OC)c(OC)c(OC)c3)ccc2c1 | -2 | -35 | 0 | 27*
SMILES | MEX-5 binding | DNA FID counter | HCV core dimer | NRP1-CendR mod
Cc1ccc(S(=O)(=O)Oc2ccc(N3C(=O)C4C5CCC(C5)C4C3=O)cc2)cc1 (stereo unspecified) | -2 | -14 | 4 | 24*
OCC[C@H]1C[C@@H](O)[C@H](O)[C@@]2(CCCO2)O1 | 2 | . | 1 | 21
CC#CCN(Cc1ccco1)C(=O)C1CCC(=O)N(Cc2ccccc2F)C1 (stereo unspecified) | 2 | -29 | -1 | 23*
O=C(CN1C(=O)/C(=C/c2ccccc2)SC1=S)Nc1ncc(Cc2ccccc2)s1 | 0 | -12 | 54* | -2
O=C(C(=O)N1CCN(c2cccc(Cl)c2)CC1)c1cn(CC(=O)N2CCOCC2)c2ccccc12 | 1 | -56 | 6 | 32*
O=C(Nc1ccc2c(c1)CCC2)c1cc(S(=O)(=O)N2CCN(c3ccccc3)CC2)ccc1Cl | 2 | -3 | 55* | -54
COc1ccc(OC)c2sc(N(CCN(C)C)C(=O)/C=C/c3cccs3)nc12 | -4 | 44* | -4 | 2
CN(CC(=O)Nc1ccccc1Cl)C(=O)C1CSC2(C)CCC(=O)N12 (stereo unspecified) | . | . | . | 21*
CC1(C(=O)NS(=O)(=O)c2cccc(C#N)c2)CCN1C(=O)C1(c2ccccc2)CC1 (stereo unspecified) | . | . | . | -3
Cc1cc(C)c(S(=O)(=O)N2CCOC2CNC(=O)C(=O)NCCc2ccc(S(N)(=O)=O)cc2)c(C)c1 (stereo unspecified) | 1 | -28 | 50* | -20
O=C(N/N=C/C=C/c1ccco1)/C(=C/c1ccccc1)NC(=O)c1ccccc1 | 1 | -7 | 47* | -23
CCOc1ccc2noc3c2c1C(=O)c1ccccc1-3 | ? | 2 | -15 | 126
Cc1ccc(NC(=O)c2cc(-c3ccco3)nc3ccccc23)cc1S(=O)(=O)N1CCOCC1 | 2 | -32 | 69* | -22
CC1(C)CC(=O)C2=C(C1)OC(N)=C(C#N)C2c1ccccc1 (stereo unspecified) | -3 | -4 | 2 | -7
COc1ccc(-c2cc(C(=O)N/N=C(\C)c3ccco3)c3ccccc3n2)c(OC)c1 | -32* | -36 | 12 | -5
O=C(Nc1ccccc1F)c1coc(=O)c(Br)c1 | -56* | 0 | -1 | -4
CCOc1ccc2nc(SCC(=O)NC(=O)NCc3ccco3)sc2c1 | -1 | -21 | 13 | 2
COc1cccc(-c2cnc3c(NC(C)=O)cc(-c4ccccc4OC)cn23)c1 | . | . | . | -9
Cc1ccc(NC(=O)C2=CC(c3ccc(C)cc3)=NS(=O)(=O)N2C)cc1 | 2 | -10 | 1 | 21*
N#Cc1ccccc1S(=O)(=O)N1CCN(CC(=O)Nc2ccccc2C(=O)NC2CC2)CC1 | . | . | . | -5
O=C(NCc1cccnc1)c1cc(C2CCCCN2S(=O)(=O)Cc2ccccc2)on1 (stereo unspecified) | . | . | . | 18
O=C1CCCC2=C1C(c1ccco1)Nc1ccc3ccccc3c12 (stereo unspecified) | -3 | -6 | 71* | -16
Cc1ccc(Nc2nc(C)c(CCC(C)C)c(=O)[nH]2)cc1 | -1 | -5 | 0 | 5
COC(=O)CCCC1=CC2=CC(=O)C(C)(OC(=O)c3cccs3)C(=O)C2=CN1CCc1ccccn1 (stereo unspecified) | 0 | . | -11 | 12
CCNC(=O)C1(C)CCCN(Cc2cccc3c(OC)cc(C(=O)OCC)cc23)C1 (stereo unspecified) | . | . | . | -11
SMILES | MEX-5 binding | DNA FID counter | HCV core dimer | NRP1-CendR mod
CCN1CCN(c2ncc(C(=O)N3CCN(c4ccccc4OC)CC3)c3ccccc23)CC1 | . | 14 | . | 22*
Cc1onc(-c2ccccc2)c1C(=O)Nc1c(C)n(C)n(-c2ccccc2)c1=O | 2 | -1 | -4 | 38*
CC1(C(=O)Nc2cccc3c2CCCC3)CCN1C(=O)CCC1CCCC1 (stereo unspecified) | . | . | . | 6
Cc1cc(NC(=O)Nc2ccc(C)c(C)c2)no1 | -1 | -7 | -5 | 4
O=C(N/N=C/c1cccc(F)c1)c1cc(-c2ccco2)nc2ccccc12 | -1 | -6 | 74* | -22
CC1(C)S[C@@H]2[C@H](NC(=O)C(C(=O)O)c3ccccc3)C(=O)N2[C@H]1C(=O)O (stereo partly specified) | . | -13 | . | -26
Cc1ccc(S(=O)(=O)N2C[C@H]3[C@H]4C(=O)N(c5ccccc5)C(=O)[C@H]4CC(=O)[C@H]3[C@@H]2c2cccc3ccccc23)cc1 | . | . | . | 8
O=C(CCC(=O)N(CC(=O)NC1CCCCC1)Cc1ccccc1)Nc1ccccn1 | 3 | -2 | 3 | -1
